The species named for series [1] is Homo sapiens. In words: Binding affinity to G-quadruplex folded telomeric sequence Tel22 DNA (unknown origin) assessed as DNA stabilization at 8 uM by circular dichroism spectral analysis. (In general: Circular dichroism is the unequal absorption of left and right circularly polarised light.)
The nature of series [2]: Stability of the compound assessed as retention time after 100 mins of UV irradiation. The format is physicochemical. In outline: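 Ligand (30 μM) in 10 mM Tris-HCl, 50 mM KCl, pH 7.5 was irradiated at 308 nm (0.022 J/min) at 25 °C for increasing times. Samples ran on C18 HPLC at 0.02 mL/min with a water/acetonitrile gradient (0.1% formic acid) of 4–80% over 20 min. Detection was positive-mode ESI-MS (4.5 kV, m/z 100–2500).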

The species entered for series [3] is Homo sapiens. The series can be described thus: Stabilization of G-quadruplex folded telomeric sequence Tel22 DNA (unknown origin) assessed as DNA modifications at 20 to 50 uM measured 20 mins post UV irradiation by PAGE analysis. The procedure, abridged:
(§1)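 Tel22 or single-stranded 22-mer 5′-32P end-labelled with T4 kinase; 1 μM DNA in 10 mM Tris, 50 mM KCl, pH 7.5 with increasing ligand, irradiated at 308 nm for variable time (or ligand pre-irradiated 30 min, or non-irradiated); products run on 20% polyacrylamide/7 M urea in 1× TBE, quantified by phosphorimaging.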

The species entered for series [4] is Homo sapiens. The series can be described thus: Stabilization of single-stranded DNA 5'-GGATGTGAGTGTGAGTGTGAGG-3' (unknown origin) assessed as DNA modifications at 20 to 50 uM measured 20 mins post UV irradiation by PAGE analysis. In outline:
as §1

Another series deals with DNA. The series can be described thus: Binding affinity to calf thymus DNA assessed as DNA stabilization at 8 uM by circular dichroism spectral analysis. To be noted: Bos taurus.
A short description of series [5]: Stability of the compound assessed as retention time after 3 mins of UV irradiation. To be noted: 0.05 h. The format is physicochemical. The procedure, abridged:
(§2)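 30 μM ligand in 10 mM Tris-HCl, 50 mM KCl, pH 7.5 irradiated at 308 nm (0.022 J/min), 25 °C, for increasing times; analysed by LC on C18 (water/acetonitrile 4–80% gradient with 0.1% formic acid over 20 min, 0.02 mL/min) with positive-mode ESI-MS, m/z 100–2500.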

Series [6] is described as follows: Stability of the compound assessed as retention time after 25 mins of UV irradiation. The format is physicochemical. The procedure, abridged:
as §2

The species named for series [7] is Homo sapiens. The series can be described thus: Stabilization of double-stranded DNA (unknown origin) assessed as DNA modifications at 20 to 50 uM measured 20 mins post UV irradiation by PAGE analysis.
The nature of series [8]: Stability of the compound assessed as retention time. In kind it is physicochemical. In outline:
as §2

The species named for series [9] is Homo sapiens. The series can be described thus: Binding affinity to 18 bp double-stranded DNA (unknown origin) assessed as DNA stabilization by fluorescence melting assay. In outline:
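Fluorescence melting in a real-time PCR cycler (excitation 488 nm, emission 520 nm). The HTS target carried 5′-Dabcyl and 3′-fluorescein; the 18 bp duplex was also a target. Mixtures held 0.25 μM DNA plus ligand in 10 mM LiOH, 50 mM KCl, pH 7.4 (H3PO4). Samples were denatured at 95 °C for 5 min, cooled to 30 °C at 0.5 °C/min, then heated to 90 °C and recooled at 0.2 °C/min. Tm came from the first derivative, ≥3 repeats.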

The species named for series [10] is Homo sapiens. The series can be described thus: Binding affinity to G-quadruplex folded telomeric sequence Tel22 DNA (unknown origin) assessed as DNA stabilization measured 25 mins post UV irradiation by circular dichroism spectral analysis.
Series [11] is filed under the species Homo sapiens. The series can be described thus: Binding affinity to G-quadruplex folded telomeric sequence Tel22 DNA (unknown origin) assessed as DNA stabilization at 8 uM by circular dichroism spectral analysis relative to control.
For series [12], the species on record is Homo sapiens. In words: Binding affinity to human telomeric sequence 5'-AGGGTTAGGGTTAGGGTTAGGGT-3' assessed as change in melting temperature at 10 uM by fluorescence melting assay.
The species entered for series [13] is Homo sapiens. The series can be described thus: Binding affinity to human telomeric sequence 5'-AGGGTTAGGGTTAGGGTTAGGGT-3' assessed as thermal stability by fluorescence melting assay relative to control. The procedure, abridged:
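Fluorescence melting on a LightCycler (ex 488, em 520 nm); 0.25 μM 5′-Dabcyl/3′-fluorescein HTS oligo in 10 mM LiOH, 50 mM KCl, pH 7.4 (H3PO4); ligand 0.5–10 μM; denatured 95 °C 5 min, cooled to 30 °C, melted 0.2 °C/min to 90 °C; Tm from first derivative; ≥3 repeats.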

Calls of active or inactive are those of the source. The calls are words filed in the database; no cut-off is given here.

This is an account of results in ChEMBL document CHEMBL2311519, “Identification and characterization of new DNA G-quadruplex binders selected by a combination of ligand and structure-based virtual screening approaches” (J Med Chem, 2013).

For the molecule `Cc1c(CC(=O)N(C)C2CCN(C)CC2)c(=O)oc2c(C)c3occ(-c4ccccc4)c3cc12`, the result in the series filed under Homo sapiens [1], in the series with DNA, in the series filed under Homo sapiens [9], in the series filed under Homo sapiens [10] and in the series listed under Homo sapiens [11] was inactive. Besides, the Retention_time in series [2] was found to be 16.6 min; in [5], 16.6 min; in series [6], 16.6 min; in series [8], 17 min. The outcome in the series listed under Homo sapiens [3], in the series filed under Homo sapiens [4] and in the series listed under Homo sapiens [7] was Active.

In the case of `COc1ccc(-c2coc3cc4oc(=O)c(CC(=O)N5CCN(CCO)CC5)c(C)c4cc23)cc1`, the result in the series filed under Homo sapiens [9] was inactive.

As for `CN(C)c1ccc(Nc2c3ccc(NC(=O)CCN4CCCC4)cc3nc3cc(NC(=O)CCN4CCCC4)ccc23)cc1`, the deltaTm in the series listed under Homo sapiens [12] amounted to 32 °C.

For the molecule `Cc1c(CC(=O)N2CCN(C)CC2)c(=O)oc2cc3occ(-c4ccc(Cl)cc4)c3cc12`, the outcome in the series listed under Homo sapiens [1], in the series filed under Homo sapiens [13], in the series with DNA, in the series listed under Homo sapiens [9], in the series filed under Homo sapiens [10] and in the series filed under Homo sapiens [11] was inactive. The outcome in the series listed under Homo sapiens [3], in the series filed under Homo sapiens [4] and in the series filed under Homo sapiens [7] was Active. Moreover, the Retention_time in [5] stood at 16.1 min; in series [6], 16.1 min; in series [8], 17.2 min.

Take `Cc1cc2c3c([n+](C)c4ccc(F)cc4c3c1)-c1cc(F)ccc1N2C`: the deltaTm in the series listed under Homo sapiens [12] worked out at 30 °C.

Take `Cc1c(CCC(=O)N2CCN(C)CC2)c(=O)oc2cc3occ(-c4ccccc4)c3cc12`: the outcome in the series filed under Homo sapiens [9] was inactive.

With `Cc1c(CCC(=O)NCCCn2ccnc2)c(=O)oc2cc3occ(-c4ccc(F)cc4)c3cc12`, the result in the series listed under Homo sapiens [9] was inactive.
